The values that follow come from PubChem BioAssay.

SMILES strings stand for the structures. The source made the active and inactive calls.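 How the source made its calls, unless noted: active means compounds giving at least 50% inhibition in the cell-based MKP-3 phosphatase rescue imaging test; inactive means the rest.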

The nature of assay [1]: inhibitors of TNFa-induced NFkB p65 translocation, primary screen, imaging, HUVEC, MLSMR starter and 10KST1 sets (AID 438;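 active means inhibition above 20% together with a positive visual image hit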;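 further: compound added about 3h40 before a 20 min TNFalpha stimulation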;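 on inhibition: signal is the nuclear over cytoplasmic p65 intensity ratio per well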). The following applies: HUVEC TNFa-induced p65 nuclear translocation; cell count: measured here: nuclei count (cytotoxicity indicator), at 2.08 µM; inhibition: at 2 µM, stronger effect = higher value, 0% TNFa-plus-vehicle, 100% no-TNFa wells.
Assay [2] can be described thus: endothelial E-selectin expression blockers – imaging, HUVEC, immunofluorescence, MLSMR starter and 10KST1 sets, primary screen (AID 487;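 active means visually confirmed hit in the image check and inhibition above 20%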;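 on inhibition: signal is fraction of cell area covered by stained E-selectin grains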;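 on nuclei count: 100% = median nuclei count of all wells on the same plate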). The following applies: HUVEC TNFalpha-induced E-selectin immunofluorescence imaging, at 2 µM; inhibition: stronger effect = higher value; nuclei count: measured here: cell number, toxicity.
Assay [3] can be described thus: Primary imaging screen for DUSP6 inhibitors that restore phospho-Erk in transfected HeLa cells, chemical complementation (AID 609).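 On inhibition: phospho-Erk level distribution per well compared with pooled transfected vehicle control wells.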 The note with it: HeLa MKP-3 transfected, phospho-Erk imaging KS statistic, at 10 µM, cells stimulated with TPA for 15 min.
Assay [4] concerns the target Dual specificity protein phosphatase 6 (Homo sapiens) (UniProt Q16828). The description is as above. The note with it: HeLa MKP-3 transfected, phospho-Erk imaging KS statistic; at 10 µM; stronger effect = higher value; cells stimulated with TPA for 15 min.
The target in assay [5] is Voltage-gated potassium channel subunit beta-2 (Rattus norvegicus) (UniProt P62483). In words: inhibitors of rat Kvbeta2 reductase activity – biochemical, NADPH fluorescence, primary screen (AID 622;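 active means fluorescence slope higher than the sample average by over 3 SD, cut at about -0.22 in these data, passing the limit was not always enough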;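 further: slope of raw intensity against log time taken from 70 to 1610 s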). The following applies: recombinant KvBeta, 4-cyanobenzaldehyde reduction, at 10 µM, stronger effect = higher value.
Voltage-gated potassium channel subunit beta-2 (Rattus norvegicus), sequence (P62483 whole entry, looked up): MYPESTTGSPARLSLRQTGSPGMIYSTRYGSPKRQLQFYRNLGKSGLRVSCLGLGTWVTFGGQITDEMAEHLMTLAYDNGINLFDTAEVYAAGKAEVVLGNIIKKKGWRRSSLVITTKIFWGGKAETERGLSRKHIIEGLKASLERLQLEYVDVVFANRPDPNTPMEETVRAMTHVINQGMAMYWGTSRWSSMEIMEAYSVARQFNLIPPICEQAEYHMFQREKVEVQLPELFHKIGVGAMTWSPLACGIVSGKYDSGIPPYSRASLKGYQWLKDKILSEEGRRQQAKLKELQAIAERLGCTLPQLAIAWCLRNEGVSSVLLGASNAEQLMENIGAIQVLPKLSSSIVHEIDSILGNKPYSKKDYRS
The target is the same in assay [6]. The assay can be described thus: enhancers of rat Kvbeta2 NADPH turnover – biochemical, NADPH fluorescence, primary screen (AID 623;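 active means NADPH fluorescence slope more negative than the mean of all samples by about 3 SD, 99.7% confidence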;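 further: fluorescence intensity change per second fitted from 20 to 320 s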). The note with it: Recombinant KvBeta, NADPH fluorescence decrease slope, 10 min; at 10 µM; stronger effect = lower value.
Assay [7] has as its target Alpha-2C adrenergic receptor (Homo sapiens) (UniProt P18825). The assay can be described thus: compounds altering alpha2C-coupled GIRK flux – cell-based, HEK293 alpha2C/GIRK1/2, thallium flux, primary screen (AID 624;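 active means fluorescence slope after compound addition differing from the mean of all screened samples at 99.7% confidence, in either direction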;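 further: slope of fluorescence ratio to pre-addition baseline per second over 15 to 24 s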). The following applies: thallium flux BTC fluorescence, at 10 µM, actives lie on both sides.
A short description of assay [8]: inhibitors of larval lipid processing in zebrafish, primary screen, whole organism, PED6 fluorescence, gall bladder and intestine (AID 686;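 active means a full or partial loss of lipid-probe fluorescence in the fish gall bladder, intestine or both, judged by eye; inactive means no fluorescence loss, or compound toxic to the fish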;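 further: larvae 5 to 7 days old with five fish per well; signal comes from phospholipase A2 cleavage of quenched PED6 carried via bile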). The note with it: Zebrafish larvae PED6 lipid processing, fluorescence scoring; screened at 20 µM (by protocol). Put shortly: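 system = live zebrafish larvae aged 5-7 days, whole organism | probe or stimulus = ingested quenched lipid PED6 at 100 nM | doses = 20 µM single dose | timing = overnight exposure | detection = fluorescence microscopy with visual scoring of gall bladder and intestine | read-out = visual per-well fluorescence inhibition score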

The nature of assay [9]: loss of swimming-algae plug formation – whole organism, Chlamydomonas reinhardtii, WT vs cilia-less mutant, absorbance, 96-well, primary screen (AID 463189;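 active means inhibition at or above 50% relative to wild type and mutant plate controls; inactive means inhibition below 50%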;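 further: 0% = wild type cc124 cells in DMSO and 100% = ciliumless bld1 mutant cells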). The following applies: Chlamydomonas reinhardtii gravitaxis, OD600 absorbance, 2 days; at 10 µM; stronger effect = higher value.
[10] abbreviates: measured here: cell density z-score.
Where [11] appears, read: measured here: nuclear c-Myc green intensity z-score.
The mark [12] stands for this setting: measured here: nuclear pErk red intensity z-score, stronger effect = higher value.

Alpha-2C adrenergic receptor (Homo sapiens), sequence (P18825 whole entry, looked up): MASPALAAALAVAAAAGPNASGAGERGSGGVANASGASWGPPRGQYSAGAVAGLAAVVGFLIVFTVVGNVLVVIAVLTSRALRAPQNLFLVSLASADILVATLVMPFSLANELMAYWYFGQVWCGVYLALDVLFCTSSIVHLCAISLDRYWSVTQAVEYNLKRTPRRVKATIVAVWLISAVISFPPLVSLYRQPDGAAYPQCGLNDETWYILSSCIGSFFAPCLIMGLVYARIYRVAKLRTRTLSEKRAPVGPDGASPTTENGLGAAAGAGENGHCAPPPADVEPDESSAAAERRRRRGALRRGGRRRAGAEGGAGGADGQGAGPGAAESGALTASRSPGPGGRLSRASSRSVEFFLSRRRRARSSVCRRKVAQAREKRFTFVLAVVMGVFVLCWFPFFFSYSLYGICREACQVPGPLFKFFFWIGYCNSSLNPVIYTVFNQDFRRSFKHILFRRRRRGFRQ
Dual specificity protein phosphatase 6 (Homo sapiens), sequence (Q16828 whole entry, looked up): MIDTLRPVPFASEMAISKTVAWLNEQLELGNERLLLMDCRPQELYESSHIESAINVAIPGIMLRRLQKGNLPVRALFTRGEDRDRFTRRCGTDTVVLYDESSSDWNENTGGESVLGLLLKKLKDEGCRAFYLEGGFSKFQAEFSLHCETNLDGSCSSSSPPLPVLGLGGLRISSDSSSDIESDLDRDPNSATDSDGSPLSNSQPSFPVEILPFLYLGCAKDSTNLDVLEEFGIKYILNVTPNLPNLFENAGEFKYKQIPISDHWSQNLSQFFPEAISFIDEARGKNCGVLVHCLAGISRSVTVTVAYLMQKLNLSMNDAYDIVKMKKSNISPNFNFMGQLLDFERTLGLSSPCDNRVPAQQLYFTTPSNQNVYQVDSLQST

For orientation: inhibition means the change of the read-out against control, counted positive when it falls. Take `COc1ccc(N2CCN(C3CC(=O)NC3=O)CC2)cc1` (centres undefined): the cell count in assay [1] is 540. Further, the inhibition in [1] is -26.9% (inactive); in [2], -161% (inactive); in assay [4] it was 9.82% (inactive); in assay [9], 5.23% (inactive). Besides, the nuclei count in [2] came to 176%. Besides, the results for the z-score in assay [3] (setting [10]), in assay [3] (setting [11]) and in assay [3] (setting [12]) were 0.114, -0.641 and -1.94, respectively. Besides, the fluorescence slope in assay [5] was -0.548 (inactive). Also, the NADPH fluorescence slope in [6] was -4.7e-05 (inactive). Further, the slope in assay [7] was 0.00484 (inactive). Also, in assay [8], the compound was called inactive.
Consider `CCN(CC)CCCn1c(C)cc2c(c1=O)C(c1cccc(Cl)c1)C(C#N)=C(N)O2` (centres undefined), for which, in [1], the cell count was 448. The inhibition in assay [1] was 13.8% (inactive); in assay [2] it was -49.3% (inactive); in assay [4] it was 2.46% (inactive); in assay [9] it was -6.29% (inactive). The compound also registered a nuclei count in assay [2] of 146%. Besides, the results for the z-score in assay [3] (setting [10]), in [3] (setting [11]) and in assay [3] (setting [12]) were -0.339, 0.269 and 1.37, respectively. Moreover, the fluorescence slope in assay [5] is -0.388 (inactive). Besides, the NADPH fluorescence slope in assay [6] is -4.3e-05 (inactive). The slope in assay [7] is 0.00525 (inactive). In addition, the result in [8] was inactive.
As for `C/C(=N\O)c1ccc2[nH]ccc2c1`, the cell count in assay [1] was found to be 578. The inhibition in assay [1] is 0.2% (inactive); in [2], 45.4% (inactive); in [4], -7.01% (inactive); in assay [9], -2.54% (inactive). Moreover, the nuclei count in assay [2] worked out at 161%. Moreover, the z-score is 0.0779 in assay [3] (setting [10]), 0.348 in assay [3] (setting [11]) and -0.861 in assay [3] (setting [12]). The fluorescence slope in assay [5] is -0.341 (inactive). For the same compound, the NADPH fluorescence slope in assay [6] is -3.6e-05 (inactive). Also, the slope in assay [7] was 0.00435 (inactive). Moreover, in assay [8], the compound was called inactive.
Turning to `O=C(CCN1CCCCC1)Nc1cccc(Cl)c1`, the cell count in [1] was determined as 336. Moreover, the inhibition is -14.7% (inactive) in [1], -49.9% (inactive) in assay [2], -3.5% (inactive) in [4] and -5.09% (inactive) in assay [9]. The nuclei count in [2] is 138%. The results for the z-score in [3] (setting [10]), in assay [3] (setting [11]) and in [3] (setting [12]) were -1.72, 0.965 and 0.516, respectively. For the same compound, the fluorescence slope in [5] was -0.42 (inactive). Also, the NADPH fluorescence slope in assay [6] was -0.000129 (inactive). In addition, the slope in [7] is 0.0069 (inactive). Further, the compound was called inactive in [8].
With `COC(=O)c1cc2c(=O)n3cccc(C)c3nc2n(Cc2cccnc2)c1=N`, the cell count in assay [1] stood at 626. Moreover, the inhibition is -15% (inactive) in [1], -113% (inactive) in [2], 25.7% (inactive) in assay [4] and 32.4% (inactive) in assay [9]. This compound displayed a nuclei count in [2] of 159%. Further, the z-score was 2.59 in assay [3] (setting [10]), -0.798 in assay [3] (setting [11]) and -0.054 in assay [3] (setting [12]). The fluorescence slope in [5] is -0.523 (inactive). For the same compound, the NADPH fluorescence slope in assay [6] was -3.6e-05 (inactive). Also, in assay [7], the slope was 0.00531 (inactive). The compound was classed as inactive in [8].
`COc1ccc(-c2nnc3sc(-c4ccccc4OC)nn23)cc1`: in assay [1], the cell count was found to be 615. In addition, the inhibition in assay [1] was -8.4% (inactive); in assay [2], -30.4% (inactive); in assay [4], -11.5% (inactive); in assay [9], 12.7% (inactive). This compound returned a nuclei count in assay [2] of 153%. Besides, the z-score in [3] (setting [10]) is 0.537; in assay [3] (setting [11]), -0.23; in assay [3] (setting [12]), -1.1. In addition, the fluorescence slope in [5] is -0.413 (inactive). Besides, the NADPH fluorescence slope in [6] was -4.4e-05 (inactive). The slope in assay [7] is 0.00877 (inactive). For the same compound, in [8], the result was inactive.
Turning to `CCOC(=O)CSc1nnc2n(C3CCCCC3)c(=O)c3c4c(sc3n12)CCCC4`, the cell count in assay [1] came out at 650. For the same compound, the inhibition in assay [1] is -11.4% (inactive); in [2] it was -104% (inactive); in [4] it was 1.75% (inactive); in [9] it was -1.33% (inactive). In assay [2], this compound yielded a nuclei count of 146%. Further, the z-score in assay [3] (setting [10]) was -1.05; in [3] (setting [11]) it was -0.745; in assay [3] (setting [12]) it was -0.835. For the same compound, the fluorescence slope in assay [5] was -0.533 (inactive). In assay [6], the NADPH fluorescence slope was -0.0001 (inactive). In addition, the slope in assay [7] is 0.00612 (inactive). Further, in assay [8], the compound was classed as inactive.
Take `O=C(NCCOCCOCCNC(=O)c1cccnc1)c1cccnc1`: the cell count in assay [1] worked out at 490. Also, the inhibition in assay [1] is 0.8% (inactive); in assay [2], -165% (inactive); in assay [4] it was 34.8% (inactive); in [9], -5.31% (inactive). Moreover, the nuclei count in [2] turned out to be 151%. The z-score is -2.67 in assay [3] (setting [10]), -0.0249 in assay [3] (setting [11]) and -0.654 in assay [3] (setting [12]). In addition, the fluorescence slope in [5] was -0.514 (inactive). In assay [6], the NADPH fluorescence slope is -7.5e-05 (inactive). Besides, the slope in assay [7] is 0.00454 (inactive). In addition, in assay [8], the outcome was inactive.
For `COc1ccc2[nH]c(C)c(C(=O)CN3CCc4cc(OC)c(OC)cc4C3)c2c1`, the cell count in [1] came out at 520. Further, the inhibition in assay [1] was 3.2% (inactive); in [2] it was 7.5% (inactive); in assay [4], -8.76% (inactive); in assay [9], 22.2% (inactive). This compound also returned a nuclei count in [2] of 117%. Moreover, the z-score in [3] (setting [10]) was -1.28; in assay [3] (setting [11]) it was 1.53; in assay [3] (setting [12]), -1.2. For the same compound, the fluorescence slope in assay [5] is -0.205 (inactive). Also, the NADPH fluorescence slope in assay [6] was -2e-05 (inactive). In addition, the slope in [7] is 0.00464 (inactive). The compound was classed as inactive in [8].
For `COc1ccccc1N(O)C1CC(=O)N(c2ccc(Br)cc2)C1=O` (centres undefined), the cell count in assay [1] is 351. Also, the inhibition is 4% (inactive) in assay [1], 46% (inactive) in assay [2], -2.59% (inactive) in assay [4] and 37.8% (inactive) in assay [9]. This compound also showed a nuclei count in assay [2] of 74.7%. In addition, the z-score in assay [3] (setting [10]) is -0.0216; in assay [3] (setting [11]), 1.1; in assay [3] (setting [12]) it was 0.319. The fluorescence slope in assay [5] is -0.415 (inactive). Further, the NADPH fluorescence slope in assay [6] is -4.4e-05 (inactive). In addition, the slope in [7] is 0.00547 (inactive). Moreover, in assay [8], the compound was classed as inactive.
Take `CCCOc1ccc(Cn2c(O)cc(=O)[nH]c2=O)cc1`: the cell count in [1] came out at 568. For the same compound, the inhibition in assay [1] is 0% (inactive); in assay [2] it was -90.4% (inactive); in assay [4], -8.95% (inactive); in assay [9] it was -1.95% (inactive). The nuclei count in assay [2] is 188%. The z-score is -0.648 in assay [3] (setting [10]), -0.788 in [3] (setting [11]) and 0.279 in assay [3] (setting [12]). In addition, the fluorescence slope in assay [5] is -0.372 (inactive). Further, the NADPH fluorescence slope in [6] is -3.5e-05 (inactive). For the same compound, the slope in assay [7] is 0.00508 (inactive). Also, the call in assay [8] was inactive.
For `Oc1ccc2ccccc2c1/C=N/n1cnnc1`, the cell count in [1] was 538. For the same compound, the inhibition is -5.9% (inactive) in assay [1], -57.1% (inactive) in assay [2], -2.91% (inactive) in assay [4] and -4.69% (inactive) in assay [9]. In addition, the nuclei count in assay [2] amounted to 217%. In addition, the z-score was 0.969 in [3] (setting [10]), 0.692 in [3] (setting [11]) and -0.685 in [3] (setting [12]). The fluorescence slope in assay [5] is -0.356 (inactive). For the same compound, the NADPH fluorescence slope in assay [6] is -1.6e-05 (inactive). Moreover, the slope in assay [7] is 0.00487 (inactive). In [8], the result was inactive.
Take `COc1ccc(CCCNC(=O)CC#N)cc1OC`: the cell count in assay [1] was 652. Besides, the inhibition was -3.9% (inactive) in [1], -14.5% (inactive) in [2], 17% (inactive) in assay [4] and 10.9% (inactive) in assay [9]. Also, the nuclei count in assay [2] came to 185%. The z-score in assay [3] (setting [10]) is -0.133; in assay [3] (setting [11]) it was 0.521; in [3] (setting [12]), -0.241. Further, the fluorescence slope in assay [5] is -0.512 (inactive). Besides, the NADPH fluorescence slope in assay [6] is -4.5e-05 (inactive). In [7], the slope was 0.00537 (inactive). For the same compound, in assay [8], the compound was classed as inactive.
